Bioassay records as filed in PubChem BioAssay.
Only some compounds are listed: those with a hit (about 2.4% of all), similar ones and a draw of the others.
S1P4 antag – blocks the human S1P4 receptor; O95977; S1P4-expressing cells, antagonist mode, reporter read-out; inhibition, % at 4.98 µM; 220,000 compounds, 0.26% hits; AID 1510; in the data active = inhibition above about 29%;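 also: 0% = wells stimulated with agonist and 100% = vehicle wells without agonist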
NPY-Y2 antag – blocks the human neuropeptide Y Y2 receptor | NPY-Y2 expressing cells, antagonist mode | inhibition, % at 2.7 µM | 140,000 compounds, 0.99% hits | AID 793 | P49146; in the data active = inhibition above about 17%;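 also: 0% = vehicle with agonist challenge and 100% = reference antagonist with challenge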
S1P4 ag – human S1P4 receptor agonism. S1P4-expressing cell line, agonist reporter assay. activation, % at 4.98 µM. 220,000 compounds, 0.35% hits. AID 1509; in the data active = activation above about 11%;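 also: 0% = DMSO vehicle and 100% = reference agonist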
NPY-Y2 PAM-ag – human NPY-Y2 potentiation or agonism, primary screen; P49146; activation, % at 3.6 µM; 220,000 compounds, 0.45% hits; AID 1359; cells expressing NPY-Y2, potentiator/agonist read-out; in the data active = activation above about 27%;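 also: cells stimulated with NPY near EC25 plus isoproterenol at EC100; 0% = vehicle plus submaximal agonist and 100% = vehicle plus saturating agonist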
NPY1 pot ag – potentiators or agonists of human neuropeptide Y receptor Y1 | P25929 | NPY-Y1 expressing cells, potentiator/agonist activation | 220,000 compounds, 0.37% hits | activation, % at 3.6 µM; in the data active = activation above about 33%, passing the limit was not always enough;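 also: cells stimulated with NPY at EC10 then isoproterenol at EC100; 0% = low agonist plus stimulus and 100% = saturating agonist plus stimulus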
Target sequence (P25929 whole entry, looked up): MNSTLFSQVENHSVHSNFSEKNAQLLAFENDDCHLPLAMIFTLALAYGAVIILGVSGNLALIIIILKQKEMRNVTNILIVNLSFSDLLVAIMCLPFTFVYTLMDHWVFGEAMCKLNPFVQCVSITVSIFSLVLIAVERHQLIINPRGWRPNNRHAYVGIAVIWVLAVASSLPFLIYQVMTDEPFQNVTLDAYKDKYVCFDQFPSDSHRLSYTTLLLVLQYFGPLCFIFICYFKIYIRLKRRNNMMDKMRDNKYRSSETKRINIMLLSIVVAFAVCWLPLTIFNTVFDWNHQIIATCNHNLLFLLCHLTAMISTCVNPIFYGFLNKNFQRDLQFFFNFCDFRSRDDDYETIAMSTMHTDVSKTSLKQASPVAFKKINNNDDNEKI
NPY Y1 blocker – antagonists of human neuropeptide Y receptor Y1 | P25929 | HEK293-CNG Y1 cells, membrane potential fluorescence; NPY at EC95, then isoproterenol | inhibition, % at 3.6 µM | 200,000 compounds, 1% hits | AID 1040;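 active = inhibition above the campaign mean inhibition of all tested compounds plus 3 SD, cut at about 20% in these data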;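 also: 0% = DMSO wells given NPY plus isoproterenol and 100% = isoproterenol alone without NPY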
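Material: HEK293 cells co-expressing NPY Y1 receptor and cyclic-nucleotide gated channel. Timing: compound incubation 1 h at room temperature, readout 45 min post-stimulation. Signal: fluorescence, membrane potential probe.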
NPY1 antag ctr – antagonizes human NPY-Y1, counter-screen to NPY-Y2 antagonists; cell-based NPY-Y1 antagonism counterscreen; shares compounds with NPY-Y2 antag; AID 1256; 710 compounds, 19% hits; inhibition, % at 3.6 µM; in the data active = inhibition above about 20%;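 also: cells challenged with NPY then isoproterenol with cAMP sensed through a CNG channel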
NPY2 antag conf – confirmation of human neuropeptide Y receptor Y2 antagonists; AID 1257; inhibition, % at 2.8 µM; 710 compounds, 32% hits; HEK293 NPY-Y2 CNG channel, membrane potential fluorescence; shares compounds with NPY-Y2 antag;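 active = mean inhibition of triplicate wells above the hit cutoff set in the primary screen, cut at about 17% in these data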;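 also: 0% = DMSO with NPY challenge and 100% = BIIE0246 high control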
Starred values were filed as active, the others as inactive; nt = no result given.

SMILES	S1P4 antag	NPY-Y2 antag	S1P4 ag	NPY-Y2 PAM-ag	NPY1 pot ag	NPY Y1 blocker	NPY1 antag ctr	NPY2 antag conf
CC(C)c1ccc(NC(=O)c2snc3ccc(Cl)cc23)cc1	-21	26*	2	-4	-3	6	9	10
O=C(c1ccc([N+](=O)[O-])s1)N1CCc2ccccc2C1	-8	nt	0	4	2	0	nt	nt
CCOC(=O)C(C)Sc1cnccn1 (configuration not stated)	-3	nt	1	12	-10	0	nt	nt
CC(C)COC(=O)c1ccccc1N1C(=O)C2C3CCC(C3)C2C1=O (configuration not stated)	5	-1	0	2	8	-3	nt	nt
CCOc1ccc(NC(=O)C2(c3ccc(OC)c(OC)c3)CCCC2)cc1	3	27*	1	-2	-16	8	4	3
O=C(Nc1ccc2nc(SCc3ccc(Cl)cc3)sc2c1)c1ccccc1C(=O)N1CCOCC1	-14	2	3	-23	5	1	nt	nt
CC(=O)N1CCCc2cc(S(=O)(=O)NC(C(=O)NC(C)c3ccccc3)C(C)C)ccc21 (configuration not stated)	4	6	0	-3	-2	-1	nt	nt
COCCn1c(C)cc(C(=O)CSc2nc(C)cc(C)c2C#N)c1C	-26	1	0	12	7	-8	nt	nt
CCCc1nnc(-c2cc(OC)c(OC)c(OC)c2)o1	-18	3	-2	-6	-9	-7	nt	nt
O=c1c2ccccc2nnn1CSc1ccccc1	-1	24*	0	0	13	1	6	2
COC(=O)c1ccc(OC)c(CSc2nnc(COc3cccc(C)c3)o2)c1	-24	23*	1	-9	-25	4	17	12
Cc1cccc(OCCCOc2cccc3cccnc23)c1C	-22	21*	2	-21	-11	10	7	10
CCOC(=O)C(NC(C)=O)C(O)c1ccc([N+](=O)[O-])cc1 (configuration not stated)	-2	nt	0	3	0	-3	nt	nt
CCN1c2ccccc2-c2nc3ccccc3n2C1c1ccco1 (configuration not stated)	-22	19*	-1	-4	4	12	16	7
COc1ccc(CN2CCN(c3ncccn3)CC2)c(OC)c1	-5	18*	2	1	18	15	1	0
COC(=O)c1ccc(OCC(=O)c2ccc(C)c(C)c2)cc1	-13	26*	2	-1	-14	12	17	6
COc1ccccc1Nc1nc2nonc2nc1N1CCCCC1C (configuration not stated)	-21	19*	0	1	-10	6	17	9
CCN(CC)CC(O)COc1ccc2c(c1)c(C(C)=O)c(C)n2-c1ccccc1 (configuration not stated)	-10	17*	4	-35	-69	17	14	32*
COc1ccc(OC)c(-c2cc(C(=O)N3CCCc4ccccc43)no2)c1	-2	17*	-1	-31	-33	19	10	5
N#CCc1ccc(NC(=O)/C=C/c2ccc([N+](=O)[O-])o2)cc1	10	nt	0	2	1	0	nt	nt
Cc1ccc(S(=O)(=O)Nc2ccc3nc(N)sc3c2)cc1	7	-1	-1	13	4	3	nt	nt
O=C(Nc1ccc(S(=O)(=O)Nc2ccc(Cl)cc2)cc1)C1CCCO1 (configuration not stated)	6	-2	2	13	7	-13	nt	nt
COc1ccc(C(=O)CSc2nnc(Cn3cnc4ccccc43)o2)cc1	-16	4	0	8	-50	2	nt	nt
C/C=C(/C)C(=O)O[C@@H]1c2c(ccc3ccc(=O)oc23)O[C@@H]1C(C)(C)OC(=O)/C(C)=C\C	-4	19*	1	-7	-39	20	16	32*
O=C(NC(c1ccccc1)c1ccccc1)C1(c2cccs2)CCOCC1	-5	18*	-1	-3	5	15	6	5
SMILES	S1P4 antag	NPY-Y2 antag	S1P4 ag	NPY-Y2 PAM-ag	NPY1 pot ag	NPY Y1 blocker	NPY1 antag ctr	NPY2 antag conf
CCCc1ccc(OCCNC(=O)C2CCCCC2)cc1	-10	nt	-1	6	8	1	nt	nt
O=C(Nc1nc2ccccc2s1)c1cc(-c2ccco2)nc2ccccc12	-4	37*	1	-116	-111	7	64*	88*
COc1cccc(-c2cc(C(=O)N3CCCc4ccccc43)no2)c1	10	19*	0	0	-25	17	17	9
Cc1cc(C(=O)COC(=O)CCc2nc3ccccc3s2)c(C)n1C	-12	5	0	-10	4	6	nt	nt
COc1ccc(-c2nnc(SCc3nnc(-c4ccc(Cl)cc4)o3)n2-c2ccccc2)cc1	-15	23*	1	-5	-2	6	18	14
COc1ccc(CCNC(=S)Nc2ccc(OC)cc2)cc1	-16	-1	6	-2	3	4	nt	nt
CC(C)(C)NC(=O)NC(=O)COC(=O)Cc1coc2ccc3ccccc3c12	-9	7	-2	-7	-45	5	nt	nt
O=C(O)CCNS(=O)(=O)c1ccc2c(c1)Cc1ccccc1-2	-33	27*	1	-30	-19	5	8	10
C=CCn1c(SCC(=O)NCC2CCCO2)nc2scc(-c3ccco3)c2c1=O (configuration not stated)	9	3	2	-9	3	9	nt	nt
Cc1ccc(NC(=O)NC(=O)CSc2n[nH]c(N)n2)c(C)c1	6	nt	2	0	8	-3	nt	nt
COC(=O)c1cc(Cl)c(NC(=O)c2ccc(C(C)(C)C)cc2)cc1OC	-2	18*	0	-46	-70	10	16	31*
Cc1ccc(NC(=O)c2c(C)nn(-c3ccccc3)c2Cl)c(C)c1	-10	1	0	-8	12	9	nt	nt
COc1ccc(C2Nc3ccccc3C(=O)N2c2ccc(C)cc2)cc1Cn1nnc2ccccc21 (configuration not stated)	-21	2	-1	1	13	14	nt	nt
CCCCCCNS(=O)(=O)c1ccc(NC(=O)C2CCCO2)cc1 (configuration not stated)	-15	31*	1	-5	-12	2	8	29*
Cc1ccc(CNCC(O)(c2ccc(F)cc2)c2ccc(F)cc2)cc1	-20	19*	-3	-31	-59	23*	nt	nt
CCCCOC(=O)c1ccc(NC(=O)c2ccccc2OC)cc1	-26	3	0	-14	-33	-1	nt	nt
CCCn1nnnc1NC(=O)COc1ccc(CC)cc1	-4	18*	0	-7	-10	6	6	4
